Source: ChEMBL document CHEMBL5303300, “EUbOPEN Chemogenomics Library - Multiplex” (2023)
“And” between values parts separate entries of the source, which are not always exact repeats. Identical values can stand only once.

System: Fibroblast
Assay: Multiplex assay against human fibroblast
Type: toxicity, cell-based
Conditions: number of replicates 2
Procedure, shortened: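 Phenotypes for tubulin, mitochondrial mass and membrane permeability are expressed as per cents of healthy-nucleus cells. Cells were stained live at seeding with Hoechst33342, BioTracker Green Microtubule Cytoskeleton Dye, MitoTracker Red and Annexin V Alexa Fluor 680, then imaged after compound addition on a CQ1 microscope at 37°C and 5% CO2. Machine-learning gating in CellPathfinder separated Hoechst high-intensity objects from normal cells, divided normal cells by nuclear state (healthy, pyknosed, fragmented) and divided pyknosed cells into mitotic or apoptotic.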

[1] = 12 h, 1 µM, compound concentration 1 uM
[2] = 12 h, 10 µM, compound concentration 10 uM
[3] = 24 h, 1 µM, compound concentration 1 uM
[4] = 24 h, 10 µM, compound concentration 10 uM
[5] = 48 h, 1 µM, compound concentration 1 uM
[6] = 48 h, 10 µM, compound concentration 10 uM

COc1ccncc1C(=O)NC(=O)Nc1ccc(-c2ccccc2)c(C(F)(F)F)c1
Population Apoptotic (%) [1]: 43% and 32%
Population Fragmented Nuclei (%) [1]: 7% and 12%
Population Healthy Nuclei (%) [1]: 73% and 71%
Population Hoechst High Intensity Objects (%) [1]: 0%
Population Membrane Permeable-Phenotype (%) [1]: 5% and 3%
Population Mitochondria Different-Phenotype (%) [1]: 1% and 2%
Population Mitotic Cells (%) [1]: 56% and 67%
Population Normal (%) [1]: 99% and 100%
Population Pyknosed Nuclei (%) [1]: 19% and 15%
Population Tubulin-Different-Phenotype (%) [1]: 6% and 5%
Total Cell Count [1]: 158 and 217
Population Apoptotic (%) [2]: 38% and 50%
Population Fragmented Nuclei (%) [2]: 8% and 16%
Population Healthy Nuclei (%) [2]: 69%
Population Hoechst High Intensity Objects (%) [2]: 0%
Population Membrane Permeable-Phenotype (%) [2]: 9% and 5%
Population Mitochondria Different-Phenotype (%) [2]: 2%
Population Mitotic Cells (%) [2]: 61% and 50%
Population Normal (%) [2]: 100%
Population Pyknosed Nuclei (%) [2]: 22% and 13%
Population Tubulin-Different-Phenotype (%) [2]: 22% and 16%
Total Cell Count [2]: 213 and 202
Population Apoptotic (%) [3]: 59% and 44%
Population Fragmented Nuclei (%) [3]: 19% and 15%
Population Healthy Nuclei (%) [3]: 61% and 68%
Population Hoechst High Intensity Objects (%) [3]: 0%
Population Membrane Permeable-Phenotype (%) [3]: 4% and 6%
Population Mitochondria Different-Phenotype (%) [3]: 1% and 2%
Population Mitotic Cells (%) [3]: 40% and 55%
Population Normal (%) [3]: 100%
Population Pyknosed Nuclei (%) [3]: 19% and 16%
Population Tubulin-Different-Phenotype (%) [3]: 12% and 10%
Total Cell Count [3]: 189 and 219
Population Apoptotic (%) [4]: 46% and 65%
Population Fragmented Nuclei (%) [4]: 10% and 18%
Population Healthy Nuclei (%) [4]: 66% and 70%
Population Hoechst High Intensity Objects (%) [4]: 0%
Population Membrane Permeable-Phenotype (%) [4]: 6% and 4%
Population Mitochondria Different-Phenotype (%) [4]: 0% and 2%
Population Mitotic Cells (%) [4]: 53% and 34%
Population Normal (%) [4]: 100%
Population Pyknosed Nuclei (%) [4]: 22% and 11%
Population Tubulin-Different-Phenotype (%) [4]: 19% and 12%
Total Cell Count [4]: 215 and 203
Population Apoptotic (%) [5]: 75% and 63%
Population Fragmented Nuclei (%) [5]: 13% and 16%
Population Healthy Nuclei (%) [5]: 69% and 74%
Population Hoechst High Intensity Objects (%) [5]: 0%
Population Membrane Permeable-Phenotype (%) [5]: 4% and 7%
Population Mitochondria Different-Phenotype (%) [5]: 0%
Population Mitotic Cells (%) [5]: 25% and 36%
Population Normal (%) [5]: 100% and 99%
Population Pyknosed Nuclei (%) [5]: 16% and 9%
Population Tubulin-Different-Phenotype (%) [5]: 4% and 6%
Total Cell Count [5]: 173 and 239
Population Apoptotic (%) [6]: 66%
Population Fragmented Nuclei (%) [6]: 9% and 16%
Population Healthy Nuclei (%) [6]: 79% and 77%
Population Hoechst High Intensity Objects (%) [6]: 0%
Population Membrane Permeable-Phenotype (%) [6]: 9% and 1%
Population Mitochondria Different-Phenotype (%) [6]: 0% and 1%
Population Mitotic Cells (%) [6]: 33%
Population Normal (%) [6]: 100%
Population Pyknosed Nuclei (%) [6]: 10% and 6%
Population Tubulin-Different-Phenotype (%) [6]: 11% and 4%
Total Cell Count [6]: 221 and 197

CC(C)c1c(NC(=O)Nc2ccc(Cl)cc2)c(=O)n(-c2ccccc2)n1C
Population Apoptotic (%) [1]: 30% and 36%
Population Fragmented Nuclei (%) [1]: 9% and 13%
Population Healthy Nuclei (%) [1]: 77% and 68%
Population Hoechst High Intensity Objects (%) [1]: 0%
Population Membrane Permeable-Phenotype (%) [1]: 5% and 3%
Population Mitochondria Different-Phenotype (%) [1]: 0%
Population Mitotic Cells (%) [1]: 69% and 63%
Population Normal (%) [1]: 100% and 99%
Population Pyknosed Nuclei (%) [1]: 13% and 17%
Population Tubulin-Different-Phenotype (%) [1]: 11% and 7%
Total Cell Count [1]: 175 and 269
Population Apoptotic (%) [2]: 34% and 46%
Population Fragmented Nuclei (%) [2]: 9% and 7%
Population Healthy Nuclei (%) [2]: 68%
Population Hoechst High Intensity Objects (%) [2]: 0%
Population Membrane Permeable-Phenotype (%) [2]: 2% and 11%
Population Mitochondria Different-Phenotype (%) [2]: 1%
Population Mitotic Cells (%) [2]: 65% and 53%
Population Normal (%) [2]: 99% and 100%
Population Pyknosed Nuclei (%) [2]: 21% and 24%
Population Tubulin-Different-Phenotype (%) [2]: 12% and 21%
Total Cell Count [2]: 122 and 191
Population Apoptotic (%) [3]: 34% and 35%
Population Fragmented Nuclei (%) [3]: 10% and 14%
Population Healthy Nuclei (%) [3]: 75% and 71%
Population Hoechst High Intensity Objects (%) [3]: 0%
Population Membrane Permeable-Phenotype (%) [3]: 5% and 6%
Population Mitochondria Different-Phenotype (%) [3]: 0% and 1%
Population Mitotic Cells (%) [3]: 65% and 64%
Population Normal (%) [3]: 100%
Population Pyknosed Nuclei (%) [3]: 13%
Population Tubulin-Different-Phenotype (%) [3]: 14% and 5%
Total Cell Count [3]: 166 and 271
Population Apoptotic (%) [4]: 48% and 35%
Population Fragmented Nuclei (%) [4]: 5% and 6%
Population Healthy Nuclei (%) [4]: 73% and 65%
Population Hoechst High Intensity Objects (%) [4]: 0%
Population Membrane Permeable-Phenotype (%) [4]: 7% and 6%
Population Mitochondria Different-Phenotype (%) [4]: 0%
Population Mitotic Cells (%) [4]: 52% and 64%
Population Normal (%) [4]: 100%
Population Pyknosed Nuclei (%) [4]: 20% and 27%
Population Tubulin-Different-Phenotype (%) [4]: 13%
Total Cell Count [4]: 123 and 204
Population Apoptotic (%) [5]: 79% and 65%
Population Fragmented Nuclei (%) [5]: 14% and 17%
Population Healthy Nuclei (%) [5]: 71% and 74%
Population Hoechst High Intensity Objects (%) [5]: 0%
Population Membrane Permeable-Phenotype (%) [5]: 2% and 6%
Population Mitochondria Different-Phenotype (%) [5]: 0%
Population Mitotic Cells (%) [5]: 20% and 34%
Population Normal (%) [5]: 100%
Population Pyknosed Nuclei (%) [5]: 13% and 8%
Population Tubulin-Different-Phenotype (%) [5]: 8% and 4%
Total Cell Count [5]: 174 and 274
Population Apoptotic (%) [6]: 53% and 47%
Population Fragmented Nuclei (%) [6]: 17% and 14%
Population Healthy Nuclei (%) [6]: 70% and 62%
Population Hoechst High Intensity Objects (%) [6]: 0%
Population Membrane Permeable-Phenotype (%) [6]: 8% and 10%
Population Mitochondria Different-Phenotype (%) [6]: 0%
Population Mitotic Cells (%) [6]: 46% and 52%
Population Normal (%) [6]: 100% and 99%
Population Pyknosed Nuclei (%) [6]: 11% and 23%
Population Tubulin-Different-Phenotype (%) [6]: 12% and 13%
Total Cell Count [6]: 134 and 222
